Results pooled from the literature.
Lines come from different studies, so protocols differ.
Target: Mitogen-activated protein kinase kinase kinase kinase 5 (MAP4K5, Homo sapiens, UniProt Q9Y4K4)

SMILES | effect on | method | concentration | remaining binding
N[C@@H]1CCN(c2nccc(-c3cnn4ncccc34)n2)C1 | binding | – | 1 µM | 100%
Cc1cnc(Nc2ccc(C(=O)N3CCC(N4CCCC4)CC3)cc2)nc1-c1cc2ccccc2s1 | binding | competition with immobilised ligand | 1 µM | 51%
O=C(O)[C@@H]1[C@@H](Cn2nnc3ccccc3c2=O)CC[C@H]1C(=O)c1ccc(OCCC2CCOCC2)cc1 | cell-free assay | competition with immobilised ligand | 1 µM | 100%
CC1CCCN1c1nccc(-c2cnn3ncccc23)n1 (centres unmarked) | binding | – | 1 µM | 100%
FC(F)(F)Oc1cccc(-c2cnc3ccc(-c4ccncc4)nn23)c1 | cell-free assay | competition with immobilised ligand | 5 µM | 77%
CN(C)c1nccc(-c2cnn3ncccc23)n1 | binding | – | 1 µM | 88%
CNC(=O)[C@@H]1CC[C@@H](n2c(-c3ccc4cnccc4c3)nc3ccc(C(=O)NCc4cccc(C(N)=O)c4)cc32)C1 | binding | competition with immobilised ligand | 1 µM | 100%
COc1ncc2cc3ccccc3nc2c1C#N | cell-free assay | competition with immobilised ligand | 5 µM | 95%
COc1cnc(Nc2cccc(S(N)(=O)=O)c2)nc1N1CCN(c2ccccc2)C(=O)C1 | binding | competition with immobilised ligand | 1 µM | 100%
O=C(NCc1ncc(C(F)(F)F)cc1Cl)c1ccc2c(c1)C1(CCS(=O)(=O)CC1)[C@@H](C1CC1)N2S(=O)(=O)c1ccc(F)cc1 | cell-free assay | competition with immobilised ligand | 1 µM | 100%
C[C@H]1CCN(c2nccc(-c3cnn4ncccc34)n2)C1 | binding | – | 1 µM | 90%
CCN1CCN(Cc2ccc(C(=O)Nc3ccc(C)c(Oc4ccc5c(c4)CC(=O)N5)c3)cc2C(F)(F)F)CC1 | binding | competition with immobilised ligand | 1 µM | 100%
CNC(=O)c1ccc(Nc2ncc(C(F)(F)F)c(NCc3nccnc3N(C)S(C)(=O)=O)n2)cc1 | cell-free assay | competition with immobilised ligand | 0.1 µM | 100%
Cc1cnn2ncc(-c3ccnc(N(C)C)n3)c2c1 | binding | – | 1 µM | 67%
CC(=O)c1c(NS(C)(=O)=O)c2cc(-c3ccc(Cl)cc3)c(-c3ccc(Cl)cc3Cl)nc2n(C)c1=O | cell-free assay | competition with immobilised ligand | 1 µM | 100%
O=C(NCC1CCOCC1)c1n[nH]cc1NC(=O)c1c(F)cccc1F | binding | competition with immobilised ligand | 1 µM | 89%
Nc1c(C(=O)NCc2ccc(C(=O)NCCCC3CCCCC3)cc2)cnn1-c1ccccc1 | cell-free assay | competition with immobilised ligand | 0.1 µM | 100%
CN(c1nccc(-c2cnn3ncccc23)n1)C1CC1 | binding | – | 1 µM | 3.2%
COc1ccc2c(O[C@@H]3C[C@H]4C(=O)N[C@]5(C(=O)O)CC5/C=C\CCCCC[C@H](NC(=O)OC5CCCC5)C(=O)N4C3)cc(-c3csc(NC(=O)C(C)C)n3)nc2c1C (some centres unmarked) | cell-free assay | competition with immobilised ligand | 1 µM | 100%
O=C(c1ccc(Nc2nccc(-c3cc4ccccc4s3)n2)cc1)N1CCC(N2CCCC2)CC1 | binding | competition with immobilised ligand | 1 µM | 100%
